The values that follow come from ChEMBL document CHEMBL5346889, “Discovery of 4-oxo-N-phenyl-1,4-dihydroquinoline-3-carboxamide derivatives as novel anti-inflammatory agents for the treatment of acute lung injury and sepsis” (Eur J Med Chem, 2023).

As a reminder, the inhibition is the share of the control response that was lost under treatment. What is called bioavailability is the share of a dose that reaches the circulation, judged against a reference dose that is usually intravenous. One may read the IC50 as the concentration at which inhibition is half-maximal. Usually AUC(0-t) stands for exposure summed from dosing to a finite time, without extrapolation to infinity. Lower therefore signals low exposure.

The source made the active and inactive calls. The calls are words filed in the database; no cut-off is given here.

The subject of data set [1] is J774.A1. Nature of the data set: Inhibition of NF-kappaB pathway in LPS-induced mouse J774.A1 cells assessed as inhibition of p65 phosphorylation preincubated with compound for 2 hrs followed by LPS-stimulation and measured after 30 mins by Western blot analysis. The class given is cell-based. The note with it: dose 5-10 µM, time 2.5 hrs. Summed up:
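J774A.1 cells preincubated with 10 or 5 μM or DMSO for 2 h, then LPS 0.5 μg/mL for 30 min. RIPA lysates run on 12.5% SDS-PAGE, transferred to PVDF, blocked with 5% milk; probed for IκB-α and p-p65, with GAPDH and p65 as loading controls; ECL detection; densitometry.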
On the technique in general: Immunoblotting shows a protein as a band on a membrane.

For data set [2], the system named is J774.A1. Nature of the data set: Antiinflammatory activity in LPS-induced mouse J774.A1 cells assessed as inhibition of LPS-induced TNF-alpha release at 10 uM preincubated for 30 mins followed by LPS stimulation for 24 hrs by ELISA method. The class given is functional. The note with it: time 24.5 hrs. Summed up:
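J774A.1 macrophages pretreated 30 min at 10 μM, then challenged with LPS 0.5 μg/mL for 24 h at 37 °C, 5% CO2. Medium IL-6 and TNF-α measured by ELISA, normalized to total lysate protein.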
In general terms: An ELISA detects its analyte on a solid surface through an enzyme-linked reagent.

Data set [3] concerns Mus musculus. Nature of the data set: Protection against LPS-induced C57/BL6 mouse acute lung injury model assessed as improvement in structural distruption of lung tissue at 20 mg/kg via oral gavage preincubated for 30 mins followed by LPS stimulation for 6 hrs. The class given is functional, organism-based. The note with it: time 6.5 hrs. Summed up:
(§1)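 Mice dosed 20 mg/kg by gavage (dexamethasone 20 mg/kg comparator), intratracheal LPS 5 mg/kg 30 min later, killed at 6 h. Right upper lobe fixed in paraformaldehyde, H&E; lung wet/dry ratio; BALF protein, total cells and neutrophils counted; n = 5 mice per group, mean ± SEM.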

Data set [4] has as its system Mus musculus. Nature of the data set: Antiinflammatory activity in LPS-induced C57/BL6 mouse acute lung injury model assessed as decrease in IL-6 level in BALF at 20 mg/kg via oral gavage preincubated for 30 mins followed by LPS stimulation for 6 hrs by ELISA. The note with it: time 6.5 hrs.
In data set [5] the test system is Mus musculus. Kind of data set: Protection against LPS-induced C57/BL6 mouse acute lung injury model assessed as reduction in number of total cells in BALF at 20 mg/kg via oral gavage preincubated for 30 mins followed by LPS stimulation for 6 hrs. The class given is functional, organism-based. The note with it: time 6.5 hrs. Summed up:
as §1

For data set [6], the system named is THP-1. Nature of the data set: Antiinflammatory activity in LPS-induced human THP-1 cells assessed as inhibition of LPS-induced IL-6 transcription preincubated for 0.5 hrs followed by LPS stimulation for 6 hrs by RT-qPCR method. The class given is functional, cell-based. The conditions noted are these: dose 5-10 µM, time 6.5 hrs. Summed up: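 J774A.1 or THP-1 cells pretreated 0.5 h at 10 or 5 μM, then LPS 0.5 μg/mL for 6 h. TRIzol RNA; IL-6, TNF-α and IL-1β transcripts by RT-qPCR, normalized to β-actin and control; 3 independent experiments, mean ± SEM.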
(In general: In qPCR the cycle at which signal appears reflects the starting amount.)

Data set [7] deals with Mus musculus. Kind of data set: Protection against LPS-induced C57/BL6 mouse acute lung injury model assessed as reduction in number of neutrophils in BALF at 20 mg/kg via oral gavage preincubated for 30 mins followed by LPS stimulation for 6 hrs. It is filed as functional, organism-based. The note with it: time 6.5 hrs. The method in brief:
as §1

For data set [8], the system named is Mus musculus. Nature of the data set: Protection against LPS-induced sepsis in C57/BL6 mouse model assessed as reduction of obvious white pulp in spleen at 20 mg/kg, po preincubated with compound followed by LPS stimulation for 1 hr by H and E staining based analysis. The class given is functional, organism-based. Summed up:
(§2)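 Mice given 20 mg/kg orally, then intraperitoneal LPS 20 mg/kg 1 h later; n = 12 per group. Kidney, liver, heart and spleen weighed; spleen sections H&E-stained for histology.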

Data set [9] concerns Mus musculus. Nature of the data set: Antiinflammatory activity in LPS-induced C57/BL6 mouse acute lung injury model assessed as decrease in TNF-alpha level in serum at 20 mg/kg via oral gavage preincubated for 30 mins followed by LPS stimulation for 6 hrs by ELISA. The note with it: time 6.5 hrs.
Data set [10] has as its system Mus musculus. Kind of data set: Protection against LPS-induced sepsis in C57/BL6 mouse model assessed as reduction in weight loss at 20 mg/kg, po preincubated with compound followed by LPS stimulation for 1 hr and measured every 24 hrs by 6 days. The class given is functional, organism-based. The conditions noted are these: time 6.0 day. Summed up:
(§3)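 Sepsis model in C57BL/6 mice, n = 12 per group: oral 20 mg/kg, then intraperitoneal LPS 20 mg/kg 1 h later; saline control. Survival checked every 12 h and body weight every 24 h for 6 days.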

Data set [11] deals with Mus musculus. Kind of data set: Protection against LPS-induced sepsis in C57/BL6 mouse model assessed as reduction in demarcation between white and red pulp at 20 mg/kg, po preincubated with compound followed by LPS stimulation for 1 hr by H and E staining based analysis. The class given is functional, organism-based. The method in brief:
as §2

A short description of data set [12]: Oral bioavailability in rat at 10 mg/kg. The class given is ADME, organism-based. The conditions noted are these: in vivo. The method in brief: (§4)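 Rats dosed intravenously at 1 mg/kg or orally at 10 mg/kg; plasma pharmacokinetic parameters AUC(0-t), Tmax, T1/2, Cmax and oral bioavailability F derived from the two routes.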
Data set [13] deals with Mus musculus. Nature of the data set: Protection against LPS-induced C57/BL6 mouse acute lung injury model assessed as reduction in lung wet/dry ratio at 20 mg/kg via oral gavage preincubated for 30 mins followed by LPS stimulation for 6 hrs. It is filed as functional, organism-based. The note with it: time 6.5 hrs. The method in brief: as §1
In data set [14] the test system is Mus musculus. Kind of data set: Protection against LPS-induced sepsis in C57/BL6 mouse model assessed as improvement in survival rate at 20 mg/kg, po preincubated with compound followed by LPS stimulation for 1 hr and measured every 12 hrs by 6 days. The conditions noted are these: time 6.0 day. It is filed as functional, organism-based. The method in brief:
as §3

Data set [15] can be described thus: Stability of the compound in pH 7.4 phosphate buffer measured upto 30 mins by UV-Vis analysis. The note with it: pH 7.4, 0.5 h. It is filed as physicochemical. The method in brief: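 Dissolved in phosphate buffer pH 7.4; UV-visible absorption (OD) recorded over 30 min.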
Data set [16] relates to Mus musculus. Kind of data set: Antiinflammatory activity in LPS-induced C57/BL6 mouse acute lung injury model assessed as decrease in TNF-alpha level in BALF at 20 mg/kg via oral gavage preincubated for 30 mins followed by LPS stimulation for 6 hrs by ELISA. The note with it: time 6.5 hrs.
Data set [17] concerns Mus musculus. Nature of the data set: Protection against LPS-induced sepsis in C57/BL6 mouse model assessed as reduction in periarterial lymphatic sheath thickening at 20 mg/kg, po preincubated with compound followed by LPS stimulation for 1 hr by H and E staining based analysis. It is filed as functional, organism-based. The method in brief:
as §2

The subject of data set [18] is Mus musculus. Kind of data set: Protection against LPS-induced C57/BL6 mouse acute lung injury model assessed as reduction in protein concentration in BALF at 20 mg/kg via oral gavage preincubated for 30 mins followed by LPS stimulation for 6 hrs. It is filed as functional, organism-based. The conditions noted are these: time 6.5 hrs. The method in brief:
as §1

Data set [19] has as its system THP-1. Nature of the data set: Antiinflammatory activity in LPS-induced human THP-1 cells assessed as inhibition of LPS-induced TNF-alpha release preincubated for 30 mins followed by LPS stimulation for 24 hrs by ELISA method. It is filed as functional, cell-based. Summed up: (§5)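 THP-1 or LX-2 cells in DMEM with 10% FBS, 37 °C, 5% CO2. Pretreated 30 min at 10, 5, 2.5 or 1.25 μM, then LPS 0.5 μg/mL for 24 h. IL-6 and TNF-α in medium measured by ELISA, normalized to lysate total protein; mean ± SEM of 3 independent experiments.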

A short description of data set [20]: AUC (0 to t) in rat at 10 mg/kg, po. It is filed as ADME, organism-based. Set-up: dose 10 mg/kg, route po. The note with it: in vivo. The method in brief:
as §4

Data set [21] concerns THP-1. Nature of the data set: Antiinflammatory activity in LPS-induced human THP-1 cells assessed as inhibition of LPS-induced IL-6 release preincubated for 30 mins followed by LPS stimulation for 24 hrs by ELISA method. It is filed as functional, cell-based. The method in brief:
as §5

As to `COc1cc2nccc(Oc3ccc(NC(=O)c4cn(-c5ccccc5)c5ccccc5c4=O)cc3)c2cc1OC`, the inhibition result with J774.A1 [1] and in the data set with THP-1 [6] was “Dose-Dependent Effect” in each case. The inhibition at 10 µM with J774.A1 [2] turned out to be 82.6%. For the same compound, the result in the data set with Mus musculus [3], with Mus musculus [4], in the data set on Mus musculus [5], in the data set with Mus musculus [7], in the data set on Mus musculus [8] and in the data set on Mus musculus [9] was Active. For the same compound, the result in the data set on Mus musculus [10], in the data set on Mus musculus [11], in the data set on Mus musculus [13], in the data set on Mus musculus [14], in the data set on Mus musculus [16] and in the data set on Mus musculus [17] was Active. Further, the result with Mus musculus [18] was Active. The bioavailability in [12] was determined as 36.3%. Besides, in [15], the Stability entry is “Stable”. The IC50 in the data set with THP-1 [19] was 1670 nM; in the data set with THP-1 [21], 1330 nM. In addition, the AUC(0-t) in data set [20] stood at 22900 ng·h/mL.
